One experiment relates to ZR-75-1. The experiment is described as follows: Anticancer activity against human ZR-75-1 cells by SRB method. The class given is functional. The gist of the method: (§1)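 Growth inhibition over a panel of human cancer lines (lung, ovarian, oral, colon, prostate, cervix, breast). Value is the 50% growth-inhibition concentration, reported as the mean ± standard error of the mean of three determinations.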

Experiment [1] deals with MCF7. Briefly: Anticancer activity against human MCF7 cells by SRB method. The class given is functional. The gist of the method:
as §1
On the technique in general: The SRB assay estimates cell density from bound dye.

The test system of a further experiment is HOP-62. The experiment is described as follows: Anticancer activity against human HOP62 cells by SRB method. The class given is functional. Put shortly: as §1
Experiment [2] can be described thus: Anticancer activity against human Gurav cells by SRB method. The format is functional. Put shortly: as §1
The next experiment relates to A549. The experiment is described as follows: Anticancer activity against human A549 cells by SRB method. The format is functional. The gist of the method: as §1
Another experiment deals with A2780. Briefly: Anticancer activity against human A2780 cells by SRB method. The class given is functional. Put shortly: as §1
Experiment [3] is described as follows: Anticancer activity against human DWD cells by SRB method. The format is functional. Put shortly:
as §1

The next experiment concerns KB. Briefly: Anticancer activity against human KB cells by SRB method. The format is functional. Put shortly:
as §1

The next experiment deals with PC-3. Briefly: Anticancer activity against human PC3 cells by SRB method. The class given is functional. Put shortly: as §1
In the next experiment the test system is SiHa. Briefly: Anticancer activity against human SiHa cells by SRB method. The class given is functional. The gist of the method: as §1
The test system of experiment [4] is MCF7. Briefly: Cytotoxicity against human MCF7 cells assessed as reduction in cell viability at 4 uM after 24 hrs by MTT assay. The class given is functional, cell-based. The gist of the method: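 MCF-7 cells were seeded at 10,000 per well and left overnight, then treated with 4 µM compound for 24 h. MTT was added for 2 h at 37 °C, formazan was solubilized in extraction buffer, and OD was read at 570 nm. Untreated cells served as control. Three independent experiments, SD.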
(In general: Tetrazolium assays rely on reduction of a dye to a coloured formazan, in cell work by metabolically active cells.)

For experiment [5], the system named is MCF7. The experiment is described as follows: Cytotoxicity against human MCF7 cells assessed as reduction in cell viability at 2 uM after 24 hrs by MTT assay. The format is functional, cell-based.
Experiment [6] concerns MCF7. Briefly: Cell cycle arrest in human MCF7 cells assessed as accumulation at G0/G1 phase at 4 uM after 24 hrs using propidium iodide staining based flow cytometric analysis. The class given is functional. The gist of the method: (§2)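 MCF-7 cells were seeded at 5 × 10^5 per 60 mm dish and grown for 24 h, then exposed to 4 µM compound for 24 h. Cells were trypsinized, fixed in ice-cold 70% ethanol at 4 °C for 30 min and treated with 1 mg/ml RNase at 37 °C for 30 min. They were stained with propidium iodide/citrate/Triton X-100, and DNA content was read on 20,000 events by flow cytometry. Three independent repeats.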

The test system of experiment [7] is MCF7. The experiment is described as follows: Cell cycle arrest in human MCF7 cells assessed as accumulation at G0 phase at 10 uM after 24 hrs using propidium iodide staining based flow cytometric analysis (reference value: 1.27 +/- 0.08 %). The format is functional. (Flow cytometry measures light scatter and fluorescence of single cells or particles in a stream.)

Experiment [8] deals with MCF7. Briefly: Cell cycle arrest in human MCF7 cells assessed as accumulation at G1 phase at 10 uM after 24 hrs using propidium iodide staining based flow cytometric analysis (reference value: 47.64 +/- 1.49 %). The class given is functional.
The subject of experiment [9] is MCF7. Briefly: Cell cycle arrest in human MCF7 cells assessed as accumulation at S phase at 10 uM after 24 hrs using propidium iodide staining based flow cytometric analysis (reference value: 12.92 +/- 1 %). The format is functional.
Experiment [10] relates to MCF7. Briefly: Cell cycle arrest in human MCF7 cells assessed as accumulation at G2/M phase at 10 uM after 24 hrs using propidium iodide staining based flow cytometric analysis (reference value: 38.15 +/- 1.068 %). The format is functional.
Experiment [11] deals with MCF7. The experiment is described as follows: Induction of cell cycle arrest at G1 phase in human MCF7 cells at 4 uM after 24 hrs using propidium iodide staining based flow cytometric analysis. The format is functional. The gist of the method: as §2
Experiment [12] deals with MCF7. The experiment is described as follows: Downregulation of cyclin D1 protein expression in human MCF7 cells at 4 uM after 24 hrs by Western blot analysis. The format is functional, cell-based. The gist of the method: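 MCF-7 cells at 80% confluency were treated with 4 µM compound for 24 h. Cells were lysed in RIPA buffer with protease inhibitors and protein was quantified by Bradford. 50 µg per lane was run on 12% SDS-PAGE and transferred to PVDF. Blots were probed overnight at 4 °C with rabbit polyclonal anti-cyclin D1, with β-actin as loading control, and detected by chemiluminescence.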

The target of experiment [13] is G1/S-specific cyclin-D1 (Homo sapiens) (UniProt P24385). Briefly: Down regulation of Cyclin D1 promoter activity expressed in human MCF7 cells co-transfected with luciferase gene at 4 uM after 24 hrs by luciferase reporter gene assay. The format is cell-based. The gist of the method:
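MCF-7 cells were transfected for 24 h with the cyclin D1 promoter (−1745) luciferase construct, which contains an NF-kB site. Cells were then treated with 4 µM compound (final) for a further 24 h, and lysate luciferase was measured by luminometer. Untransfected cells served as negative control and transfected untreated cells as control.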

Experiment [14] in a line: Down regulation of NF-kappaB activity expressed in human MCF7 cells transfected with NF-kB SEAP plasmid at 4 uM after 24 hrs by chemiluminescence-based luminometric analysis. The class given is cell-based. The gist of the method: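 MCF-7 cells were transiently transfected with the NF-kB SEAP plasmid using lipofectamine 2000. After 24 h, cells were treated with 4 µM compound for 24 h. Lysates were assayed with a chemiluminescent reagent and read by luminometry and by 30 min X-ray film exposure. Transfected untreated cells served as control.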

In experiment [15] the test system is MCF7. The experiment is described as follows: Induction of apoptosis in human MCF7 cells assessed as down regulation of Bcl2 expression at 4 uM after 24 hrs by ELISA. The class given is functional, cell-based. The gist of the method:
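MCF-7 cells were treated with 4 µM compound for 24 h. Lysates were added to Bcl2 antibody-coated wells, followed by biotinylated anti-human Bcl2 monoclonal antibody, and bound Bcl2 was detected with streptavidin-HRP (sandwich ELISA).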

Experiment [16] deals with MCF7. Briefly: Induction of apoptosis in human MCF7 cells assessed as down regulation of Bcl-xL expression at 4 uM after 24 hrs by Western blot.

Activity calls are given as the source filed them. No cut-off for these calls is given here.

The term GI50 denotes the concentration at which growth is held to half of that of the control. A low value points to more potent growth inhibition.

Chain of G1/S-specific cyclin-D1 (Homo sapiens) (P24385 whole entry): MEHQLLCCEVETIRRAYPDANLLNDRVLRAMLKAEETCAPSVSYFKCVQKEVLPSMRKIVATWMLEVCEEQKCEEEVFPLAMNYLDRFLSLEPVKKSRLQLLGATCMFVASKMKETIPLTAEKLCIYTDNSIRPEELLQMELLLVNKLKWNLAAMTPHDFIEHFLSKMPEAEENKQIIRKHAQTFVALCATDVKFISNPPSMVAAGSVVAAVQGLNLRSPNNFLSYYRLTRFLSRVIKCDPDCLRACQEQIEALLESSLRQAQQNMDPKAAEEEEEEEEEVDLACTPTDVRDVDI

With `COc1cc(/C=C/C(=O)c2ccc(O)cc2)ccc1OCCCn1cc(COc2cc3c(cc2OC)C(=O)N2CCC[C@H]2C=N3)nn1`, the GI50 with ZR-75-1 was found to be 0.17 µM; in the experiment on MCF7 [1] it was 0.16 µM; with HOP-62 it was 0.17 µM; in [2], 0.13 µM; in the experiment with A549, 0.15 µM; in the experiment with A2780 it was 0.12 µM. Also, the GI50 is 0.12 µM in experiment [3], 2.03 µM with KB, 0.16 µM in the experiment on PC-3 and 0.18 µM with SiHa. In addition, the result (in the experiment with MCF7 [4]; in the experiment with MCF7 [11]; with MCF7 [12]; in experiment [13]; in experiment [14]; in the experiment on MCF7 [15]) was Active. In addition, the result in the experiment on MCF7 [16] was Active. In addition, the outcome with MCF7 [5] was inactive. Moreover, the Activity is reported as 87.7% in the experiment on MCF7 [6]; 13.67% in the experiment on MCF7 [7]; 72.51% with MCF7 [8]; 6.48% in the experiment on MCF7 [9]; 7.33% in the experiment on MCF7 [10].

Turning to `COc1cc(/C=C/C(=O)c2ccccc2O)ccc1OCCCCn1cc(COc2cc3c(cc2OC)C(=O)N2CCC[C@H]2C=N3)nn1`, the concentration for 50% growth inhibition (GI50) in the experiment with ZR-75-1 was 0.15 µM; in the experiment on MCF7 [1] it was 0.14 µM; in the experiment on HOP-62, 0.16 µM; in experiment [2], 0.12 µM; in the experiment with A549, below 0.16 µM; in the experiment on A2780 it was 0.1 µM. For the same compound, the GI50 in [3] was below 0.13 µM; in the experiment on KB, 0.17 µM; in the experiment with PC-3 it was 0.13 µM; in the experiment on SiHa it was 0.14 µM. Also, the outcome (in the experiment with MCF7 [4]; in the experiment with MCF7 [11]; with MCF7 [12]; in experiment [13]; in experiment [14]; in the experiment with MCF7 [15]) was Active. In addition, in the experiment on MCF7 [16], the outcome was Active. Moreover, the result in the experiment on MCF7 [5] was inactive. For the same compound, the Activity in the experiment with MCF7 [6] stood at 89.1%; in the experiment with MCF7 [7], 10.79%; with MCF7 [8], 77.47%; in the experiment on MCF7 [9], 4.99%; in the experiment on MCF7 [10], 7.07%.

The values above are taken from ChEMBL document CHEMBL1821554, “Synthesis and anticancer activity of chalcone-pyrrolobenzodiazepine conjugates linked via 1,2,3-triazole ring side-armed with alkane spacers” (2011).
